Assay results published in ChEMBL document CHEMBL2321864, “Rapid discovery of a novel series of Abl kinase inhibitors by application of an integrated microfluidic synthesis and screening platform” (J Med Chem, 2013).

Key:
[1] = Intrinsic clearance in human liver microsomes; type: ADME, Microsome; conditions: read-out: CLH
In short: (§1)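 In vitro ADME run by a contract lab: human microsomal stability and parallel artificial membrane permeability assay (PAMPA).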

[2] = Apparent permeability of the compound by PAMPA assay; type: ADME; in short: as §1
[3] = target: Mitogen-activated protein kinase 14 (Homo sapiens, UniProt Q16539); experiment: Inhibition of P38alpha (unknown origin)
In short: (§2)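 Biochemical inhibition assays run by a contract screening service as a panel: ABL1 mutants H396P, M351T, Q252H, T315I and Y253F, plus P38α/MAPK14.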

[4] = target: Tyrosine-protein kinase ABL1 (Homo sapiens, UniProt P00519, Y253F); experiment: Inhibition of Abl1 kinase Y253F mutant (unknown origin); in short: as §2
[5] = target: Tyrosine-protein kinase ABL1 (Homo sapiens, UniProt P00519, T315I); experiment: Inhibition of Abl1 kinase T315I mutant (unknown origin); in short: as §2
[6] = target: Tyrosine-protein kinase ABL1 (Homo sapiens, UniProt P00519, M351T); experiment: Inhibition of Abl1 kinase M351T mutant (unknown origin); in short: as §2
[7] = target: Tyrosine-protein kinase ABL1 (Homo sapiens, UniProt P00519, Q252H); experiment: Inhibition of Abl1 kinase Q252H mutant (unknown origin); in short: as §2
[8] = target: Tyrosine-protein kinase ABL1 (Homo sapiens, UniProt P00519, H396P); experiment: Inhibition of Abl1 kinase H396P mutant (unknown origin); in short: as §2
[9] = target: T1, Tyrosine-protein kinase ABL1 (Homo sapiens, UniProt P00519); experiment: Inhibition of wild type Abl1 kinase (unknown origin)
[10] = target: T2, Tyrosine-protein kinase ABL2 (Homo sapiens, UniProt P42684); experiment: Inhibition of Abl2 kinase (unknown origin) using Tyr 6 peptide as substrate assessed as residual enzyme activity after every 10 secs measured for 10 mins
[11] = target: T1, Tyrosine-protein kinase ABL1; experiment: Inhibition of Abl1 kinase (unknown origin) using Tyr 6 peptide as substrate assessed as residual enzyme activity after every 10 secs measured for 10 mins
[12] = target: T2, Tyrosine-protein kinase ABL2; experiment: Inhibition of Abl2 kinase (unknown origin) using Tyr 6 peptide as substrate assessed as residual enzyme activity after every 10 secs measured for 10 mins by platform assay
[13] = target: T1, Tyrosine-protein kinase ABL1; experiment: Inhibition of Abl1 kinase (unknown origin) using Tyr 6 peptide as substrate assessed as residual enzyme activity after every 10 secs measured for 10 mins by platform assay

T2 sequence (P42684 whole entry): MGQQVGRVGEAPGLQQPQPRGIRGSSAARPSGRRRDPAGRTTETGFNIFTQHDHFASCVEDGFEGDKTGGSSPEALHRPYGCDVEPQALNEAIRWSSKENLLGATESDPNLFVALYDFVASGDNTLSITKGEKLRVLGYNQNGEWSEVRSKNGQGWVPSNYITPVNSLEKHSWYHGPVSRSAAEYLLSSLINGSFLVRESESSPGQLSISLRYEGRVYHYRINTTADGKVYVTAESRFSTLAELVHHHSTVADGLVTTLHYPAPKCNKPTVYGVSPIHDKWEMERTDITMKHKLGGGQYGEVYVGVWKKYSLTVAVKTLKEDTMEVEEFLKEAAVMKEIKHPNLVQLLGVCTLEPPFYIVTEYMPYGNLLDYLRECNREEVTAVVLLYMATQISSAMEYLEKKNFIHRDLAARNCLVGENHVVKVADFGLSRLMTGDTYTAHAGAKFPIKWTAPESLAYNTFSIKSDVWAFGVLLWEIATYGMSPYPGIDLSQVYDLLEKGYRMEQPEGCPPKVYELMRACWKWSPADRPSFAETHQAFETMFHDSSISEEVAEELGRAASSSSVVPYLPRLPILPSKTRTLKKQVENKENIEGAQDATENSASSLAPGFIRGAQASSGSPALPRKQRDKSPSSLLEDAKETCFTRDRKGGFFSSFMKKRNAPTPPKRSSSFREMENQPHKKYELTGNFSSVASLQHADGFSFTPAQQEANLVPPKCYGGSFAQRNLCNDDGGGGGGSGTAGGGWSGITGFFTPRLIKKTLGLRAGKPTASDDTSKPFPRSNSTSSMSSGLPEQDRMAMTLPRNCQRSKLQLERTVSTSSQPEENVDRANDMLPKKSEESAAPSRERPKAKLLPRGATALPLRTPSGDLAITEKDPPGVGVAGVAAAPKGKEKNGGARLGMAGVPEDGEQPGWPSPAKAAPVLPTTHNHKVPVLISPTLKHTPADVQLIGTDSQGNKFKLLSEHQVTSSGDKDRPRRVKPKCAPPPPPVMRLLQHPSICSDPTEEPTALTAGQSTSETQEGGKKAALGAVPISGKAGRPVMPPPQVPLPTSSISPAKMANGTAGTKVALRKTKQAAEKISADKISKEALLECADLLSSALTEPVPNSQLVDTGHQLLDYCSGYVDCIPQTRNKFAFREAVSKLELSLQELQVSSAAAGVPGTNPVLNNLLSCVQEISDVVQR
Sequence of Mitogen-activated protein kinase 14 (Q16539 whole entry): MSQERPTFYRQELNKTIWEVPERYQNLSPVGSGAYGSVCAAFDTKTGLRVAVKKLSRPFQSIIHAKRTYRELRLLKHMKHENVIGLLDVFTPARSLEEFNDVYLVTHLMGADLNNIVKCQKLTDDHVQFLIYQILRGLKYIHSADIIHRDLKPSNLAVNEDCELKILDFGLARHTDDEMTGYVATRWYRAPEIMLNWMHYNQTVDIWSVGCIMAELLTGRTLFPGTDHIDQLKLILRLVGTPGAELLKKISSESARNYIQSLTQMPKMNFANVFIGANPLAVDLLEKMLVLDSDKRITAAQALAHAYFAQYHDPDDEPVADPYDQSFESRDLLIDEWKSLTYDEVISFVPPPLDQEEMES

| Compound | microsomal CLint [1] [µL/min/mg] | Papp [2] [×10⁻⁶ cm/s] | IC50 [3] [nM] | IC50 [4] [nM] | IC50 [5] [nM] | IC50 [6] [nM] | IC50 [7] [nM] | IC50 [8] [nM] | IC50 [9] [nM] | IC50 [10] [nM] | IC50 [11] [nM] | IC50 [12] [nM] | IC50 [13] [nM] |
| --- | --- | --- | --- | --- | --- | --- | --- | --- | --- | --- | --- | --- | --- |
| CN1CCN(Cc2ccc(NC(=O)Nc3cc(C#Cc4cncc5nccn45)n(C)n3)cc2C(F)(F)F)CC1 | 76 | 0.1 | 35 | 0.9 | 1.9 | 0.9 | 1.6 | 0.7 | 1.6 | 15 | 12 | 11 | 2 |
| Cc1ccc(C(=O)Nc2ccc(CN3CCN(C)CC3)c(C(F)(F)F)c2)cc1C#Cc1cncc2nccn12 | 90 | 26 | 43 | 0.3 | 0.4 | 0.3 | 0.5 | 0.3 | 0.6 | 1 | 1 | 2 | 0.2 |
| CN1CCN(Cc2ccc(NC(=O)Nc3cc(C#Cc4cnc5cnccn45)n(C)n3)cc2C(F)(F)F)CC1 | 51 | 0.2 | 35 | 0.4 | 0.8 | 0.5 | 1 | 0.3 | 1 | 10 | 7 | 3 | 0.4 |
| CN1CCN(Cc2ccc(NC(=O)Nc3cc(C#Cc4cnc5cccnn45)n(C)n3)cc2C(F)(F)F)CC1 | 29 | 2 | 24 | 0.4 | 0.4 | 0.4 | 0.7 | 0.2 | 1 | 6 | 12 | 47 | 27 |
